Activity calls are given as the source filed them. The calls are words filed in the database; no cut-off is given here.
How the values were obtained:
Mus musculus [1] = experiment: Swimming activity of the treated mice/control mice at 39 umol/kg, sc (p < 0.05); format: functional
Mus musculus [2] = experiment: Swimming activity of the treated mice/control mice at 12 umol/kg, sc; format: functional
[3] = molecular target: T1, 5-hydroxytryptamine receptor 1A (Homo sapiens, UniProt P08908); experiment: Binding affinity against [3H]8-OH-DPAT-labeled 5-hydroxytryptamine 1A receptor sites in cloned CHO cells; format: cell-based
T1 sequence (P08908 whole entry): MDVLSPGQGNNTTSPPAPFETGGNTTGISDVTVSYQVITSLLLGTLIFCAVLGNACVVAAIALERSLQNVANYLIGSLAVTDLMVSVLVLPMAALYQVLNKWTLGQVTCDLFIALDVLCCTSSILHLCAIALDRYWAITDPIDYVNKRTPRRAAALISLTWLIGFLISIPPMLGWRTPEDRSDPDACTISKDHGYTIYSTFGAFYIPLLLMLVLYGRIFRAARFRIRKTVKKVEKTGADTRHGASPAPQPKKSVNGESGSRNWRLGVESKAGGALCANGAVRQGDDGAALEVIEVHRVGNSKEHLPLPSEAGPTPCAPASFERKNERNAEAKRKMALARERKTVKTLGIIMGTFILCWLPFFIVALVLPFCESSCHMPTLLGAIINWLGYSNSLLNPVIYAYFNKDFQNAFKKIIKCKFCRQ
Procedure, shortened: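 Competition binding against [3H]-8-OH-DPAT (85 Ci/mmol, 1.2 nM) using 11 dilutions of test compound. Receptor was cloned mammalian 5-HT1A expressed in CHO-K1 cells. IC50 from a one-site nonlinear least-squares fit, converted to Ki by Cheng-Prusoff. Ki reported ±SEM.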

Rattus norvegicus [4] = experiment: 5-HTP accumulation in hemispheres of reserpinized rats following subcutaneous administration; format: functional; settings: sc
Rattus norvegicus [5] = species: Rattus norvegicus; experiment: Inhibition of 5-HT1A cell firing in rats; format: functional
Procedure, shortened: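 Male Sprague-Dawley rats (280-330 g) under chloral hydrate anesthesia (400 mg/kg ip), drug given iv via femoral vein in distilled water. Dorsal raphe serotonergic neurons recorded extracellularly and confirmed histologically by dye deposit. Firing rate followed by integrated ratemeter.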

Mus musculus [6] = experiment: Swimming activity of the treated mice/control mice at 12 umol/kg, sc (p < 0.001); format: functional
Mus musculus [7] = experiment: Swimming activity of the treated mice/control mice at 1.2 umol/kg, sc; format: functional
Mus musculus [8] = experiment: Swimming activity of the treated mice/control mice at 39 umol/kg, sc (p < 0.001); format: functional
Rattus norvegicus [9] = experiment: In vivo motor activity at 50 umol/kg (sc) in male rats expressed as accumulated counts/30 min (p < 0.01); format: functional
Mus musculus [10] = experiment: Swimming activity of the treated mice/control mice at 3.9 umol/kg, sc (p < 0.001); format: functional
Mus musculus [11] = experiment: Effect on hypothermia in mice following peroral administration; settings: po
Rattus norvegicus [12] = experiment: 5-HTP accumulation in corpus striatum of reserpinized rats following subcutaneous administration; format: functional; settings: sc
Rattus norvegicus [13] = experiment: 5-HTP accumulation in limbic system of reserpinized rats following subcutaneous administration; format: functional; settings: sc
Mus musculus [14] = experiment: Effect on hypothermia in mice following subcutaneous administration; settings: sc
Rattus norvegicus [15] = experiment: DOPA accumulation in hemispheres of reserpinized rats following subcutaneous administration at highest dose tested (50 umol/kg); Inactive; format: functional, organism-based
Rattus norvegicus [16] = experiment: DOPA accumulation in corpus striatum of reserpinized rats following subcutaneous administration at highest dose tested (50 umol/kg); Inactive; format: functional, organism-based
Rattus norvegicus [17] = species: Rattus norvegicus; experiment: Compound was tested for gross behavioral response in rats; partial 5-HT syndrome; format: functional, organism-based
Rattus norvegicus [18] = experiment: DOPA accumulation in limbic system of reserpinized rats following subcutaneous administration at highest dose tested (50 umol/kg); Inactive; format: functional, organism-based
Felis catus [19] = experiment: Inhibition of sympathetic nerve discharge (SND) in anesthetized cat; format: functional
Procedure, shortened: (§1)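 Adult cats (2.5-4.0 kg) anesthetized with ketamine 11 mg/kg im then chloralose 80 mg/kg iv. Animals paralyzed with gallamine, ventilated, and kept at 37-38 °C. Blood pressure recorded via femoral artery. Sympathetic activity quantified by cumulative integration. Increasing doses given iv cumulatively at 20-min intervals.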

Rattus norvegicus [20] = experiment: 5-HTP accumulation in corpus striatum of reserpinized rats following subcutaneous administration.; format: functional; settings: sc
Felis catus [21] = experiment: Maximum decrease in blood pressure observed following 1 mg/kg dose in anesthetized cat; format: functional; parameters: unit not given here; procedure, shortened: as §1
Rattus norvegicus [22] = experiment: 5-HTP accumulation in hemispheres of reserpinized rats following subcutaneous administration.; format: functional; settings: sc
Felis catus [23] = experiment: Maximum decrease in sympathetic nerve discharge in anesthetized cat.; format: functional; procedure, shortened: as §1
Rattus norvegicus [24] = experiment: In vivo motor activity at 12.5 umol/kg (po) in male rats expressed as accumulated counts/30 min (p < 0.001); format: functional
Rattus norvegicus [25] = experiment: 5-HTP accumulation in hemispheres of reserpinized rats following peroral administration; format: functional; settings: po
Rattus norvegicus [26] = experiment: 5-HTP accumulation in corpus striatum of reserpinized rats following peroral administration; format: functional; settings: po
[27] = Half-life time in rats; format: ADME, organism-based; settings: rat, in vivo
Procedure, shortened: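 Male Sprague-Dawley rats (300 g) sampled from arterial catheters 24 h after surgery over 10-24 h. Dosing was 5 µmol/kg iv and 40 µmol/kg po, with oral rats fasted 18 h. Parent drug in blood measured by GC/MS after pH 11 dichloromethane extraction with internal standard, samples run in duplicate. Availability from po/iv AUC ratio (n = 4).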

Rattus norvegicus [28] = experiment: In vivo motor activity at 12.5 umol/kg (sc) in male rats expressed as accumulated counts/30 min (p < 0.001); format: functional
Felis catus [29] = experiment: Percent arterial blood pressure at sympathetic nerve discharge in anesthetized cat; format: functional; procedure, shortened: as §1
Rattus norvegicus [30] = experiment: 5-HTP accumulation in limbic system of reserpinized rats following peroral administration; format: functional; settings: po
Mus musculus [31] = experiment: Swimming activity of the treated mice/control mice at 39 umol/kg, sc; format: functional
Rattus norvegicus [32] = experiment: DOPA accumulation in limbic system of reserpinized rats following peroral administration at highest dose tested (50 umol/kg); Partially active; format: functional, organism-based
Mus musculus [33] = experiment: Swimming activity of the treated mice/control mice at 39 umol/kg, sc (p < 0.01); format: functional
Rattus norvegicus [34] = experiment: In vivo motor activity at 5 umol/kg (sc) in male rats expressed as accumulated counts/30 min (p < 0.001); format: functional
Mus musculus [35] = experiment: Swimming activity of the treated mice/control mice at 6.6 umol/kg, sc; format: functional
Rattus norvegicus [36] = experiment: In vivo motor activity at 50 umol/kg (po) in male rats expressed as accumulated counts/30 min (p < 0.001); format: functional
Rattus norvegicus [37] = experiment: DOPA accumulation in corpus striatum of reserpinized rats following peroral administration at highest dose tested (50 umol/kg); Inactive; format: functional, organism-based
Rattus norvegicus [38] = experiment: DOPA accumulation in hemispheres of reserpinized rats following peroral administration at highest dose tested (50 umol/kg); Inactive; format: functional, organism-based
Rattus norvegicus [39] = species: Rattus norvegicus; experiment: Compound was tested for gross behavioral response in rats; full-blown 5-HT syndrome; format: functional, organism-based

Compound	Ki [3] [nM]	ED50 (Rattus norvegicus [4]) [µmol/kg]	ED50 (Rattus norvegicus [5]) [µmol/kg]	Swimming activity (Mus musculus [6])	Swimming activity (Mus musculus [7])	Swimming activity (Mus musculus [10])	ED50 (Mus musculus [11]) [µmol/kg]	ED50 (Rattus norvegicus [12]) [µmol/kg]	ED50 (Rattus norvegicus [13]) [µmol/kg]	ED50 (Mus musculus [14]) [µmol/kg]	ED50 (Rattus norvegicus [15])	ED50 (Rattus norvegicus [16])	ED50 (Rattus norvegicus [18])	ED50 (Felis catus [19]) [µmol/kg]	Max decrease (Felis catus [21])	Max decrease (Felis catus [23])	ED50 (Rattus norvegicus [25]) [µmol/kg]	ED50 (Rattus norvegicus [26]) [µmol/kg]	BP (Felis catus [29]) [%]	ED50 (Rattus norvegicus [30]) [µmol/kg]	other results
CCCN1CCC2c3c(cccc3C(N)=O)CC[C@@H]21 (single isomer, unassigned; (+)-3a) [listing 2 of 2 here]	–	–	–	–	–	–	–	–	–	–	inactive	inactive	inactive	–	–	–	–	–	–	–	Response (Rattus norvegicus [17]): Partially active
O=C(NCCN1CCN(c2cccc3c2OCC(CO)O3)CC1)c1ccc(F)cc1 (single isomer, unassigned; (+))	2.9	0.63	0.16	–	–	–	1.6	0.55	0.63	0.16	inactive	inactive	inactive	0.14	55	2	0.36	0.27	79	0.36	ED50 (Rattus norvegicus [32]): Weak activity; Swimming activity (Mus musculus [33]): 3.3; Accumulated counts/30 min (Rattus norvegicus [34]): 84; Swimming activity (Mus musculus [35]): 0.6; Accumulated counts/30 min (Rattus norvegicus [36]): 135; ED50 (Rattus norvegicus [37]): inactive; ED50 (Rattus norvegicus [38]): inactive; Response (Rattus norvegicus [39]): Active

Second part, led by results:

Ki [3] [nM]	Compound	ED50 (Rattus norvegicus [4]) [µmol/kg]	ED50 (Rattus norvegicus [5]) [µmol/kg]	Swimming activity (Mus musculus [6])	Swimming activity (Mus musculus [7])	Swimming activity (Mus musculus [10])	ED50 (Mus musculus [11]) [µmol/kg]	ED50 (Rattus norvegicus [12]) [µmol/kg]	ED50 (Rattus norvegicus [13]) [µmol/kg]	ED50 (Mus musculus [14]) [µmol/kg]	ED50 (Rattus norvegicus [15])	ED50 (Rattus norvegicus [16])	ED50 (Rattus norvegicus [18])	ED50 (Felis catus [19]) [µmol/kg]	Max decrease (Felis catus [21])	Max decrease (Felis catus [23])	ED50 (Rattus norvegicus [25]) [µmol/kg]	ED50 (Rattus norvegicus [26]) [µmol/kg]	BP (Felis catus [29]) [%]	ED50 (Rattus norvegicus [30]) [µmol/kg]	other results
28	CCCN1CC[C@H]2c3c(cccc3C(N)=O)CC[C@H]21 (stereo in doubt; (-)-3b)	–	–	–	–	–	–	–	–	–	–	–	–	–	–	–	–	–	–	–	Swimming activity (Mus musculus [1]): 1.7; Swimming activity (Mus musculus [2]): 0.7
17	CCCN1CCC2c3c(cccc3C(N)=O)CC[C@@H]21 (single isomer, unassigned; (+)-3a) [listing 1 of 2 here]	5.2	> 1.2	4.7	1	4	28	1.6	1.8	8.9	–	–	–	–	–	–	–	–	–	–	Swimming activity (Mus musculus [8]): 8.3; Accumulated counts/30 min (Rattus norvegicus [9]): 17
1.9	CCCN1CC[C@H]2c3c(cccc3C(N)=O)CC[C@H]21 (stereo in doubt; (-)-3a)	–	0.023	7.1	1.5	4.7	2.8	–	0.28	0.4	–	–	–	0.049	52	0	0.28	< 0.2	83	0.23	ED50 (Rattus norvegicus [20]): 0.07 µmol/kg; ED50 (Rattus norvegicus [22]): 0.32 µmol/kg; Accumulated counts/30 min (Rattus norvegicus [24]): 173; half-life [27]: 2 h; Accumulated counts/30 min (Rattus norvegicus [28]): 249; Swimming activity (Mus musculus [31]): 1.1

Reference: ChEMBL document CHEMBL1126752, “Synthesis and biological activity of cis-(3aR)-(-)-2,3,3a,4,5,9b-hexahydro- 3-propyl-1H-benz[e]indole-9-carboxamide: a potent and selective 5-HT1A receptor agonist with good oral availability” (J Med Chem, 1993)
